The target in assay [1] is T1, Adenosine receptor A2b (Homo sapiens) (UniProt P29275).
T1 sequence (whole entry): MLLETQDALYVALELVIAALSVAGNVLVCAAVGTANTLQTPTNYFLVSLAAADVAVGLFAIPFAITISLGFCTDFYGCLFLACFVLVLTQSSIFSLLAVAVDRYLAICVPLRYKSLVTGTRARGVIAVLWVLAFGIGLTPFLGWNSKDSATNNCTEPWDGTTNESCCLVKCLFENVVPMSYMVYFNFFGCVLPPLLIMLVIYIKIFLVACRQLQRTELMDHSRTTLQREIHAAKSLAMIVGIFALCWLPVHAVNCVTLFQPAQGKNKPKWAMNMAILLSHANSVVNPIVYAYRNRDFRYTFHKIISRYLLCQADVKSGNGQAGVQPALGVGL
As to the kind of experiment: Displacement of [3H]MRS1754 from human adenosine A2B receptor expressed in CHO cells at 10 uM. Format: cell-based. The essentials:
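CHO membranes expressing human A2B (20 µg protein) with ~1.2 nM [3H]MRS1754 and 10 µM test ligand, 60 min at 25 °C, in 50 mM Tris-HCl pH 7.4 with 0.1% CHAPS. Nonspecific binding with 1 mM NECA. Filtration, then scintillation counting.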
Background: In a radioligand displacement assay an active substance lowers the binding of a labelled ligand.

Assay [2] deals with Adenosine receptor A2a (Homo sapiens) (UniProt P29274). As to the kind of experiment: Displacement of [3H]ZM241385 from human adenosine A2A receptor expressed in HEK293 cells at 10 uM. Format: cell-based. The essentials:
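HEK293 membranes with human A2A (30 µg protein) incubated 120 min at 25 °C in 50 mM Tris-HCl pH 7.4 with ~1.7 nM [3H]ZM241385 and 10 µM test ligand. Nonspecific binding defined by 100 µM CGS 21680. Filtration, then liquid scintillation counting.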

In assay [3] the target is T2, Adenosine receptor A3 (Homo sapiens) (UniProt P0DMS8).
T2 sequence (whole entry): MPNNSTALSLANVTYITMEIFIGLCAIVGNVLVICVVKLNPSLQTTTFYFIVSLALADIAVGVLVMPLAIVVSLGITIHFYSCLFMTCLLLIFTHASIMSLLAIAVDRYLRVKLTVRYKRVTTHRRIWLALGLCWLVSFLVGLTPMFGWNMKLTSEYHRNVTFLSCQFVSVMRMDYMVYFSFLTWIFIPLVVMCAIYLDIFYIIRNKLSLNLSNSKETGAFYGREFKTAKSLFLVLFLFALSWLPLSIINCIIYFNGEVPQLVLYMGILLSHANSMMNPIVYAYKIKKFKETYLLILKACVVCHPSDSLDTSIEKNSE
As to the kind of experiment: Displacement of [125I]AB-MECA from human adenosine A3 receptor expressed in CHO cells at 10 uM. Format: cell-based. The essentials:
(§1)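 Equilibrium binding on CHO membranes with human A1 (20 µg protein, 60 min) or A3 (10 µg, 120 min) at 25 °C. Buffer 50 mM Tris-HCl pH 8.0, 10 mM MgCl2, 1 mM EDTA, 0.01% CHAPS. Test ligand 10 µM with ~0.1 nM 125I-AB-MECA. Nonspecific binding with 10 µM DPCPX (A1) or 100 µM R-PIA (A3). Filtration, then γ-counting.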

For assay [4], the target named is T2, Adenosine receptor A3 (Homo sapiens). As to the kind of experiment: Binding affinity to human adenosine A3 receptor expressed in CHO cells assessed as enhancement of C1IB-MECA-induced displacement of [125I]AB-MECA from receptor at 10 uM after 120 mins relative to control.
For assay [5], the target named is T3, Adenosine receptor A1 (Homo sapiens) (UniProt P30542).
T3 sequence (whole entry): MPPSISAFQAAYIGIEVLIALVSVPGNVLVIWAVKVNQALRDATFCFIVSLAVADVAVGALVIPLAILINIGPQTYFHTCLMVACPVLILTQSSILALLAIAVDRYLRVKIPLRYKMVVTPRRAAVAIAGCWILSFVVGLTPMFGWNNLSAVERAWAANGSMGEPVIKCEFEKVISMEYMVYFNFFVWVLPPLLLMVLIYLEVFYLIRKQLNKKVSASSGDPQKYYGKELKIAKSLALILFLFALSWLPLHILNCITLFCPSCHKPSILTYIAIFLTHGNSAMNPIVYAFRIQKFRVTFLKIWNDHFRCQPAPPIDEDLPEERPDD
As to the kind of experiment: Displacement of [125I]AB-MECA from human adenosine A1 receptor expressed in CHO cells at 10 uM. The class given is cell-based. The essentials: as §1

Assay [6] addresses T3, Adenosine receptor A1 (Homo sapiens). As to the kind of experiment: Binding affinity to human adenosine A1 receptor expressed in CHO cells assessed as enhancement of DPCPX-induced displacement of [125I]AB-MECA from receptor at 10 uM after 90 mins relative to control. Format: cell-based. The essentials:
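CHO membranes expressing human A1 (20 µg) or A3 (10 µg) preincubated with ~0.1 nM 125I-AB-MECA at 25 °C, 60 min (A1) or 120 min (A3), in 50 mM Tris-HCl pH 8.0, 10 mM MgCl2, 1 mM EDTA, 0.01% CHAPS. Dissociation started with 10 µM DPCPX (A1) or 10 µM Cl-IB-MECA (A3), with or without modulator. Bound ligand read at 90 min (A1) or 120 min (A3); control = 100%. Two assays in duplicate.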

Assay [7] deals with T2, Adenosine receptor A3 (Homo sapiens). As to the kind of experiment: Intrinsic activity at human adenosine A3 receptor expressed in CHO cells assessed as increase in C1IB-MECA-stimulated inhibition of forskolin-induced cAMP release at 10 uM by TR-FRET assay. Format: functional, cell-based. The essentials: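 Forskolin-stimulated cAMP in CHOhA3 cells (~5000/well). Cl-IB-MECA concentration range given with or without 10 µM modulator in stimulation buffer (PBS, 5 mM Hepes pH 7.4, 0.1% BSA, 50 µM rolipram, 50 µM cilostamide), 15 min at room temperature. Forskolin 1 µM added, 30 min at room temperature. TR-FRET cAMP read-out. 100% = cAMP with 10 µM Cl-IB-MECA, 0% = forskolin alone. Three assays in duplicate.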
In general terms: TR-FRET usually uses a lanthanide donor and a delayed reading to cut background.

Adenosine receptor A2a (Homo sapiens), sequence (P29274 whole entry): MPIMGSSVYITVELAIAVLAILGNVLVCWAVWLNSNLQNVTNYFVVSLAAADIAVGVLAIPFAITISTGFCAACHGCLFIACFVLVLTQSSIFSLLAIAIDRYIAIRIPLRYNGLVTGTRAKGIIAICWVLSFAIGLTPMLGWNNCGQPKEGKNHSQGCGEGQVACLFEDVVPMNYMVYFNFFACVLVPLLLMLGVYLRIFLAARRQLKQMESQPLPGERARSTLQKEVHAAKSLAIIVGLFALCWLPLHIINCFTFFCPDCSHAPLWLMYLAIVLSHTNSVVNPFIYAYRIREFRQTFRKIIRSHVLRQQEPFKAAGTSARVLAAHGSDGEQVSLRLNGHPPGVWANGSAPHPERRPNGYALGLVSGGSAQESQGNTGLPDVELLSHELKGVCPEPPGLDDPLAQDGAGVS

Turning to `O=C(Nc1cc(Nc2ccccc2)nc2ccccc12)C1CCCC1`, the Activity in assay [1] stood at 61%; in assay [2], 34%; in assay [3], 33%; in assay [4], 145%; in assay [5], 49%; in assay [6], 104%.
For `O=C(Nc1cc(Nc2ccc(Cl)c(Cl)c2)nc2ccccc12)c1ccco1`, the Activity was determined as 13% in assay [1]; 10% in assay [2]; 15% in assay [3]; 96% in assay [4]; 11% in assay [5]; 69% in assay [6].
Consider `O=C(Nc1cc(Nc2ccc(Cl)c(Cl)c2)nc2ccccc12)C1CCCCC1`, for which the Activity is 17% in assay [1]; -19% in assay [2]; 12% in assay [3]; 249% in assay [4]; 12% in assay [5]; 94% in assay [6]. Moreover, the Emax in assay [7] worked out at 223%.
Consider `O=C(Nc1cc(Nc2ccccc2)nc2ccccc12)c1ccccc1`, for which the Activity was 76% in assay [1]; 75% in assay [2]; 46% in assay [3]; 100% in assay [4]; 64% in assay [5]; 77% in assay [6].
Consider `O=C(Nc1cc(Nc2ccc3c(c2)CCC3)nc2ccccc12)C1CCCC1`, for which the Activity in assay [1] is 62%; in assay [2], 14%; in assay [3], 36%; in assay [4], 147%; in assay [5] it was 47%; in assay [6], 90%.
Turning to `O=C(Nc1cc(Nc2ccc(Cl)c(Cl)c2)nc2ccccc12)C1CCCC1`, the Activity in assay [1] was -50%; in assay [2], -74%; in assay [3], 26%; in assay [4], 169%; in assay [5], 17%; in assay [6], 125%.
As for `O=C(Nc1cc(Nc2ccc3c(c2)CCC3)nc2ccccc12)C1CCCCC1`, the Activity is 42% in assay [1]; 19% in assay [2]; 10% in assay [3]; 217% in assay [4]; 20% in assay [5]; 118% in assay [6].
Regarding `O=C(Nc1cc(NCc2ccccc2)nc2ccccc12)C1CCCC1`, the Activity in assay [1] worked out at 28%; in assay [2], 49%; in assay [3], 34%; in assay [4], 107%; in assay [5], 34%; in assay [6], 77%.
Regarding `COc1ccc(Nc2cc(NC(=O)C3CCCC3)c3ccccc3n2)cc1`, the Activity in assay [1] was found to be 35%; in assay [2], 19%; in assay [3] it was 9%; in assay [4] it was 134%; in assay [5], 24%; in assay [6], 94%.
On to `Cc1ccc(Nc2cc(NC(=O)C3CCCC3)c3ccccc3n2)cc1`, for which the Activity in assay [1] came out at 63%; in assay [2] it was 35%; in assay [3], 27%; in assay [4], 165%; in assay [5], 52%; in assay [6], 115%.
With `Cc1ccc(Nc2cc(NC(=O)C3CCCCC3)c3ccccc3n2)cc1`, the Activity in assay [1] was 64%; in assay [2], -3%; in assay [3], -3%; in assay [4], 220%; in assay [5] it was 63%; in assay [6], 121%.
For the compound `O=C(Nc1cc(NC2CCCC2)nc2ccccc12)C1CCCC1`, the Activity worked out at 14% in assay [1]; 72% in assay [2]; 42% in assay [3]; 114% in assay [4]; 80% in assay [5]; 107% in assay [6].
Turning to `O=C(Nc1cc(Nc2ccc3cn[nH]c3c2)nc2ccccc12)C1CCCC1`, the Activity came out at 90% in assay [1]; 56% in assay [2]; 52% in assay [3]; 102% in assay [4]; 61% in assay [5]; 72% in assay [6].
For the compound `Clc1ccc(Nc2nc3ccccc3c3nc(C4CCCCC4)[nH]c23)cc1Cl`, the Activity in assay [1] was 41%; in assay [2], 16%; in assay [3], 3%; in assay [4], 229%; in assay [5] it was 39%; in assay [6], 120%. Further, the Emax in assay [7] is 286%.
As for `O=C(Nc1cc(Nc2ccc(Cl)c(Cl)c2)nc2ccccc12)c1ccccc1`, the Activity was 37% in assay [1]; -20% in assay [2]; 11% in assay [3]; 112% in assay [4]; 23% in assay [5]; 102% in assay [6].
For `O=C(Nc1cc(Nc2ccccc2)nc2ccccc12)C1CCCCC1`, the Activity stood at 26% in assay [1]; 5% in assay [2]; 21% in assay [3]; 210% in assay [4]; 17% in assay [5]; 70% in assay [6].
For the compound `O=C(Nc1cc(Nc2ccccc2)nc2ccccc12)c1ccco1`, the Activity worked out at 60% in assay [1]; 95% in assay [2]; 92% in assay [3]; 100% in assay [4]; 73% in assay [5]; 68% in assay [6].
As to `O=C(Nc1cc(Nc2ccccc2)nc2ccccc12)C1CCC1`, the Activity was found to be 66% in assay [1]; 79% in assay [2]; 73% in assay [3]; 119% in assay [4]; 76% in assay [5]; 79% in assay [6].
`O=C(Nc1cc(Nc2ccc(Cl)c(Cl)c2)nc2ccccc12)C1CCC1`: the Activity was found to be 51% in assay [1]; 38% in assay [2]; 41% in assay [3]; 149% in assay [4]; 22% in assay [5]; 72% in assay [6].

In general, Emax refers to the greatest response seen or fitted, relative to the assay's reference.

The values are drawn from ChEMBL document CHEMBL1140939, “A series of 2,4-disubstituted quinolines as a new class of allosteric enhancers of the adenosine A3 receptor” (J Med Chem, 2009).
